In ChEMBL document CHEMBL1158989, “Synthesis and evaluation of hydroxylated flavones and related compounds as potential inhibitors of the protein-tyrosine kinase p56lck” (J Nat Prod, 1991):
≈ marks a conversion by molar mass, not a printed value.

Test: Inhibition of bovine thymus p56LCK-catalyzed phosphorylation of angiotensin 1 by SDS-PAGE
Set-up: species or system Bos taurus
In short: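 p56lck partially purified from bovine thymus (DEAE-cellulose, heparin-agarose, butyl-agarose chromatography). Substrate angiotensin I 1.2 mM with [γ-32P]ATP 50 μM. Reactions held 8% DMSO as inhibitor carrier; DMSO-only controls. Inhibitors tested at seven concentrations, 0.8 to 800 μg/ml. IC50 read graphically as half-maximal inhibition relative to DMSO controls.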

In order of rising IC50:
1. O=c1cc(-c2ccc(O)cc2)oc2cc(O)cc(O)c12 [APIGENIN]  4 µg/mL (≈ 14.8 µM)
2. O=c1cc(-c2cccc(O)c2)oc2ccc(O)cc12  4 µg/mL (≈ 15.7 µM)
3. O=c1c(O)c(-c2ccc(O)c(O)c2)oc2cc(O)ccc12 [FISETIN]  4 µg/mL (≈ 14 µM)
4. O=c1c(O)c(-c2ccc(O)c(O)c2)oc2cc(O)cc(O)c12 [QUERCETIN]  4 µg/mL (≈ 13.2 µM)
5. O=c1cc(-c2ccc(O)cc2)oc2cccc(O)c12  4 µg/mL (≈ 15.7 µM)
6. O=c1cc(-c2ccccc2)oc2cc(O)cc(O)c12 [CHRYSIN]  5 µg/mL (≈ 19.7 µM)
7. COc1cc(-c2cc(=O)c3ccccc3o2)cc(OC)c1O  7.7 µg/mL (≈ 25.8 µM)
8. O=c1cc(-c2cccc(O)c2)oc2cc(O)ccc12  10 µg/mL (≈ 39.3 µM)
9. O=c1cc(-c2ccc(O)c(O)c2)oc2cc(O)cc(O)c12 [LUTEOLIN]  10 µg/mL (≈ 34.9 µM)
10. COc1cc(-c2cc(=O)c3cc(O)ccc3o2)cc(OC)c1OC  20 µg/mL (≈ 60.9 µM)
11. COc1cc(-c2oc3cc(O)cc(O)c3c(=O)c2O)cc(OC)c1O [SYRINGETIN]  24 µg/mL (≈ 69.3 µM)
12. O=c1c(O)c(-c2cc(O)cc(O)c2)oc2cc(O)cc(O)c12  30 µg/mL (≈ 99.3 µM)
13. O=c1cc(-c2ccc(O)cc2)oc2ccc(O)cc12  30 µg/mL (≈ 118 µM)
14. COc1cc(-c2cc(=O)c3ccc(O)c(O)c3o2)cc(OC)c1O[Si](C)(C)C(C)(C)C  40 µg/mL (≈ 90 µM)
15. COc1cc(-c2cc(=O)c3cc(O)ccc3o2)cc(OC)c1O  41 µg/mL (≈ 130 µM)
16. O=c1cc(-c2ccc(O)cc2)oc2cc(O)ccc12  43 µg/mL (≈ 169 µM)
17. CC(C)(C)[Si](C)(C)Oc1ccc(-c2cc(=O)c3cc(O)ccc3o2)cc1  44 µg/mL (≈ 119 µM)
18. O=c1cc(-c2cccc(O)c2)oc2c(O)c(O)ccc12  48 µg/mL (≈ 178 µM)
19. O=c1c(O)c(-c2ccccc2)oc2cc(O)cc(O)c12 [GALANGIN]  80 µg/mL (≈ 296 µM)
20. COc1cc(O)c2c(=O)cc(-c3ccc(O)cc3)oc2c1 [GENKWANIN]  80 µg/mL (≈ 281 µM)
21. O=c1cc(-c2ccccc2)oc2cc(O)ccc12 [7-HYDROXYFLAVONE]  80 µg/mL (≈ 336 µM)
22. O=c1cc(-c2cccc(O)c2)oc2cccc(O)c12  80 µg/mL (≈ 315 µM)
23. O=c1cc(-c2ccccc2)oc2c(O)c(O)ccc12 [7,8-DIHYDROXYFLAVONE]  80 µg/mL (≈ 315 µM)
24. O=c1cc(-c2ccc(O)cc2)oc2ccccc12  120 µg/mL (≈ 504 µM)
25. COc1cc(-c2cc(=O)c3ccc(O)c(O)c3o2)cc(OC)c1OC  136 µg/mL (≈ 395 µM)
26. COc1cc(-c2cc(=O)c3cc(O)ccc3o2)cc(OC)c1O[Si](C)(C)C(C)(C)C  160 µg/mL (≈ 373 µM)
27. CC(C)(C)[Si](C)(C)Oc1ccc(-c2cc(=O)c3ccc(O)cc3o2)cc1  360 µg/mL (≈ 977 µM)
28. COc1cc(-c2cc(=O)c3ccc(O)cc3o2)cc(OC)c1O  400 µg/mL (≈ 1270 µM)
29. COc1cc(-c2cc(=O)c3ccc(O)cc3o2)cc(OC)c1O[Si](C)(C)C(C)(C)C  656 µg/mL (≈ 1530 µM)
30. O=c1cc(-c2ccc(OCc3ccccc3)cc2)oc2cc(O)ccc12  664 µg/mL (≈ 1930 µM)

Molecule `COc1cc(-c2cc(=O)c3ccc(O)cc3o2)cc(OC)c1OC` has an IC50 of over 800 µg/mL.
In the case of `COc1ccc2oc(-c3cc(OC)c(OC)c(OC)c3)cc(=O)c2c1`, the IC50 was over 800 µg/mL.
Work on `COc1cc(-c2cc(=O)c3ccc(OC(C)=O)cc3o2)cc(OC)c1O[Si](C)(C)C(C)(C)C` yielded an IC50 of over 800 µg/mL.
`COc1ccc2c(=O)cc(-c3cc(OC)c(OC)c(OC)c3)oc2c1` gave an IC50 of over 800 µg/mL.
With `COc1cc(-c2cc(=O)c3ccc(OC(C)=O)cc3o2)cc(OC)c1O` the IC50 was over 800 µg/mL.
In the case of `O=c1cc(-c2ccc(OCc3ccccc3)cc2)oc2cccc(O)c12`, the IC50 was over 800 µg/mL.
For `COc1cc(-c2cc(=O)c3ccc(OC(C)=O)c(OC(C)=O)c3o2)cc(OC)c1O[Si](C)(C)C(C)(C)C`, the IC50 was over 800 µg/mL.
